High-throughput results deposited in PubChem BioAssay by The Scripps Research Institute Molecular Screening Center.
HCV NS3 hel inh – inhibitors of HCV NS3 helicase, primary screen, biochemical, Cy5 molecular beacon fluorescence; 0.56% of 290,000 active; inhibition, % at 10.9 µM; NS3 helicase DNA unwinding;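 active = inhibition above the mean of all tested compounds plus 3 SD, set per campaign, cut at about 35% in these data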;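 also: 0% = DMSO wells and 100% = thioflavine S control wells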
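Test system: hepatitis C virus NS3 helicase domain fragment enzyme. Also added: annealed dual-labelled DNA beacon duplex, ATP-started. Timing: 60 min unwinding reaction at 25 °C after ATP addition. Technique: Cy5 fluorescence. Measure: % inhibition of unwinding.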
VIM-2 inh – VIM-2 metallo-beta-lactamase inhibitors, primary screen, biochemical, epi-absorbance readout, Pseudomonas aeruginosa enzyme. purified VIM-2, nitrocefin hydrolysis, epi-absorbance fluorescence. 0.89% of 290,000 active. inhibition, % at 5.6 µM. AID 1527, 2009;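 active = inhibition above the mean of all tested compounds plus 3 SD, cutoff set per screening run, cut at about 7.5% in these data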;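 also: red hydrolysis product quenches plate fluorescence so inhibitors raise well fluorescence; 0% = enzyme with DMSO and 100% = DMSO without enzyme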
DNA FID counter-1 – compounds displacing fluorescent DNA intercalator, primary screen, artefact control for HCV NS3 helicase inhibitor project, biochemical, FID fluorescence; AID 1845, 2009; inhibition, % at 7.9 µM; DNA fluorescent intercalator displacement; 0.17% of 290,000 active;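 also: 0% = vehicle and 100% = reference compound; higher means more ethidium bromide displaced from hairpin DNA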
IMP-1 inhibitor – IMP-1 metallo-beta-lactamase inhibitors, primary screen, biochemical, epi-absorbance readout, Pseudomonas aeruginosa enzyme; metallo-beta-lactamase IMP-1 (Pseudomonas aeruginosa); purified IMP-1, nitrocefin hydrolysis, epi-absorbance fluorescence; inhibition, % at 5.6 µM; 0.45% of 290,000 active; AID 1556, 2009;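 active = inhibition above the mean plus 3 SD of all compounds in the same screening run, cut at about 4.5% in these data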;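 also: 0% = IMP-1 with DMSO and 100% = DMSO wells lacking enzyme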
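System: purified recombinant IMP-1 beta-lactamase. Medium: Zinc- and detergent-supplemented HEPES buffer, pH 7.1. Compound: one 5.6 µM dose […]. Schedule: 15 min preincubation plus 25 min reaction at 25 °C. Technique: Epi-absorbance fluorescence, 480 nm excitation, 530 nm emission.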
NS3 hel confirm – HCV NS3 helicase inhibitors, retest, confirmation, biochemical, Cy5 molecular beacon fluorescence, triplicate; inhibition, % at 10.9 µM; NS3 helicase DNA unwinding; shares compounds with HCV NS3 hel inh; AID 1943, 2009; 31% of 1,600 active;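 active = inhibition above the mean of all tested compounds plus 3 SD, cutoff set per campaign, cut at about 36% in these data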
DNA FID counter-2 – compounds displacing fluorescent DNA intercalator, artefact control for HCV NS3 helicase inhibitor project, biochemical, FID fluorescence, triplicate | shares compounds with HCV NS3 hel inh | DNA fluorescent intercalator displacement | inhibition, % at 7.9 µM | 4% of 1,600 active;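 also: 0% = vehicle and 100% = reference compound; higher means more displacement of ethidium bromide from the DNA hairpin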
* marks the source's active call; other numbers are inactive results; / = no result given. Only some compounds are listed: those with a hit (about 1.9% of all), similar ones and a draw of the others. Rule as the data show it, unless noted: active = inhibition above about 37%; inactive = the rest.

SMILES	HCV NS3 hel inh	VIM-2 inh	DNA FID counter-1	IMP-1 inhibitor	NS3 hel confirm	DNA FID counter-2
CN(C)[C@@H]1C(=O)C(C(N)=O)=C(O)[C@@]2(O)C(=O)C3=C(O)c4c(O)cccc4[C@@](C)(O)[C@H]3[C@H](O)[C@@H]12	36*	0	-9	-1	97*	18
CC(=NCc1cccnc1)c1c(O)n(-c2ccc(Cl)cc2)c(=O)[nH]c1=O	0	0	-1	-1	/	/
CC(=O)c1ccc2c(c1)C1C(Cl)C(Sc3ccccc3[N+](=O)[O-])CC1C(C(=O)O)N2 (stereo unspecified)	41*	-3	-3	-2	52*	7
O=C1NC(=S)N(c2ccccc2)C(=O)/C1=C/c1ccco1	41*	-2	-7	1	69*	0
CCOc1cc2c(cc1OCC)-n1cccc1C(c1cccc(OCC)c1O)NC2 (stereo unspecified)	-35	-3	9	-4	/	/
CC1(C(O)(C#CCN2CCCCC2)c2ccccc2)CCCC1 (stereo unspecified)	-19	0	26	0	/	/
COc1ccc2ccccc2c1CNCCc1ccccc1	-25	-2	12	1	/	/
C=CCSc1nc2c(c(-c3ccsc3)c1C#N)CN(C)CC2	-36	1	5	-2	/	/
CC(C)N1C(=O)/C(=C/C=C/c2ccco2)C(=O)N(Cc2ccco2)C1=O	22	-1	-19	-1	/	/
CC(C)n1c(=O)c(C=Nc2ccc(F)cc2)c(O)n(Cc2ccco2)c1=O	48*	-7	-43	-2	-5	5
CN(C)c1ccc(/C=C2/C(=O)NC(=O)N(Cc3ccco3)C2=O)cc1	25	-1	-18	0	/	/
C=CCN1C(=O)NC(=O)/C(=C\c2ccc(-c3ccccc3[N+](=O)[O-])o2)C1=O	8	-1	-8	0	/	/
O=c1nc(/C=C/c2ccc(Cl)cc2Cl)cc(C(F)(F)F)[nH]1	46*	0	-27	-5	70*	-16
CCN1C(=O)C(=C/C=C/c2ccco2)C(=O)N(CC)C1=S	39*	-4	-19	5.8*	75*	6
O=C(N/N=C/c1c(O)n(CCc2ccc(F)cc2)c(=O)[nH]c1=O)c1ccncc1	38*	-1	-31	1	-6	-13
COc1cccc(N2C(=O)/C(=C/c3ccc(C)o3)C(=O)NC2=S)c1	36*	-1	-17	3	59*	-14
O=C1NC(=O)N(Cc2ccco2)C(=O)/C1=C/c1ccc(-c2cccc([N+](=O)[O-])c2)o1	39*	2	1	-4	66*	18
CN(C)[C@@H]1C(=O)C(C(N)=O)=C(O)[C@@]2(O)C(=O)C3=C(O)c4c(O)ccc(Cl)c4[C@@](C)(O)[C@H]3C[C@@H]12	48*	-2	-10	-3	7	20
COc1ccc(C)cc1NC1=NC(C)(C)CS1	4	-1	-5	-2	/	/
O=c1[nH]c(=O)n(Cc2ccco2)c(O)c1C=NC1CC1	1	0	-3	-2	/	/
CCCc1cc(=O)oc2cc(OCC(=O)N3CCC(C(=O)O)(c4ccccc4)CC3)ccc12	49*	1	-23	1	-24	-26
O=C1NC(=O)N(Cc2ccco2)C(=O)/C1=C\c1cccn1CCOc1ccc(Cl)cc1	44*	-2	-22	-5	25	-5
Cc1ccccc1N1CCN(C2CCCN(C(=O)Cc3c(C)noc3C)C2)CC1 (stereo unspecified)	1	-1	-22	-3	/	/
Cc1cc(/C=C2/C(=O)NC(=O)N(Cc3ccco3)C2=O)c(C)n1-c1ccccc1	50*	-1	-23	-4	7	-29
CC(C)n1c(O)c(C=NCc2ccccc2)c(=O)[nH]c1=S	-4	-1	-13	-3	/	/
SMILES	HCV NS3 hel inh	VIM-2 inh	DNA FID counter-1	IMP-1 inhibitor	NS3 hel confirm	DNA FID counter-2
CCn1c(O)c(C=Nc2ccc(N3CCOCC3)cc2)c(=O)n(CC)c1=S	40*	-1	1	-1	-7	-22
C=CCN1C(=O)/C(=C/c2cccs2)C(=O)NC1=S	18	-1	-7	-3	/	/
Cc1cnc(NC(=O)CN2CCCCC2)s1	3	-1	2	-8	/	/
Cc1cccc(C)c1N1CCN(c2c(C)cccc2C)CC1	-2	-1	-3	-3	/	/
O=C1NC(=S)N(Cc2ccco2)C(=O)/C1=C\c1cccs1	52*	2	-6	5.1*	77*	21
O=C(c1cccc2ccccc12)C1CCCN(C2CCC2)C1 (stereo unspecified)	-37	1	4	-1	/	/
Cc1ccc(/C=C2\C(=O)NC(=S)N(c3ccc(F)cc3)C2=O)o1	20	-1	-11	0	/	/
COc1cc(CC2(CCc3ccncc3)C(=O)N(C)C(=O)N(C)C2=O)cc(OC)c1OC	8	-3	-17	-3	/	/
